Compound activity as filed in PubChem.
The list is not random: actives were taken first. Their share in the collection is about 2.8%.
pPAFAH FP inh – pPAFAH enzyme inhibitors, primary screen, biochemical, fluorescence polarization, human | recombinant pPAFAH, FP-rhodamine probe fluorescence polarization | hit rate 1.5% among 330,000 | inhibition, % at 3.39 µM | AID 463082, 2010;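 active = inhibition above the mean inhibition across the screen plus 3 SD, cut at about 25% in these data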;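 note: inhibitors block binding of the rhodamine activity-based probe so polarization drops; 0% = enzyme with DMSO and 100% = wells lacking pPAFAH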
PAFAH2 inh – PAFAH2 enzyme inhibitors, primary screen, biochemical, fluorescence polarization, human | inhibition, % at 3.39 µM | Platelet-activating factor acetylhydrolase 2, cytoplasmic (Homo sapiens), Q99487 | recombinant PAFAH2, FP-rhodamine activity probe | hit rate 0.99% among 340,000;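 active = inhibition above the mean over all tested compounds plus 3 SD, cut at about 30% in these data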;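 note: inhibitors block probe labeling of enzyme so polarization drops; 0% = enzyme with DMSO and 100% = wells lacking PAFAH2 protein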
PAFAH1B2 inh – PAFAH1B2 enzyme inhibitors, primary screen, biochemical, fluorescence polarization, human; recombinant PAFAH1B2, FP-rhodamine activity probe; inhibition, % at 3.39 µM; hit rate 1.2% among 340,000;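 active = inhibition above the mean of all tested compounds plus 3 SD, cut at about 24% in these data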;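 note: 0% = enzyme with DMSO and 100% = wells lacking PAFAH1B2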
Target sequence (P68402 whole entry, looked up): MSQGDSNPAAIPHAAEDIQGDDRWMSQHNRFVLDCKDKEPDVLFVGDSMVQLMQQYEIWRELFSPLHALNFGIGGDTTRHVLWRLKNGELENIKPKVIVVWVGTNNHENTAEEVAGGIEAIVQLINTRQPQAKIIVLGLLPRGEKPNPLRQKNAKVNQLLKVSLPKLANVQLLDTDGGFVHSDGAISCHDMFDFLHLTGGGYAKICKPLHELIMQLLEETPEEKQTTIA
PAFAH1B3 FP inh – PAFAH1B3 enzyme inhibitors, primary screen, biochemical, fluorescence polarization, human. hit rate 0.28% among 340,000. Platelet-activating factor acetylhydrolase IB subunit alpha1 (Homo sapiens), Q15102. AID 492972, 2010. inhibition, % at 3.39 µM. recombinant PAFAH1B3, FP-rhodamine probe;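 active = inhibition above the screen-wide average of all tested compounds plus 3 SD, cut at about 25% in these data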;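 note: 0% = enzyme with DMSO only and 100% = wells lacking PAFAH1B3 protein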
ARFGAP1 inh – inhibitors of rat ARFGAP1 GAP activity, primary screen, biochemical, fluorescence polarization, GDP tracer; ADP-ribosylation factor GTPase-activating protein 1 (Rattus norvegicus), Q62848; Arfgap1-stimulated ARF1 GTP hydrolysis, GDP FP detection; inhibition, % at 16.5 µM; hit rate 0.26% among 360,000; AID 651572, 2012;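 active = inhibition above a per-plate limit, mean inhibition of low control wells plus 3 SD, cut at about 25% in these data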;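 note: 0% = DMSO wells with enzyme and 100% = wells lacking Arfgap1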
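system = rat Arfgap1 catalytic domain, aa 1-136 | technique = FP, GDP Alexa 633 tracer displaced from anti-GDP antibody, 620/688 nm | compound = one concentration, 16.5 µM, DMSO 1.26% | medium = HEPES-based buffer, pH 7.5 | timing = compound-enzyme preincubation 20 min, reaction 120 min, detection 60 min, 25 °C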
ASAP1 inh – inhibitors of human ASAP1 ArfGAP activity, primary screen, biochemical, fluorescence polarization; hit rate 0.19% among 360,000; Arf-GAP with SH3 domain, ANK repeat and PH domain-containing protein 1 (Homo sapiens), …; inhibition, % at 16.5 µM; AID 624377, 2012; ASAP1-stimulated ARF1 GTP hydrolysis, GDP FP detection; in the data active = inhibition above about 25%;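 note: 0% = vehicle with enzyme and substrate and 100% = no enzyme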
Target sequence (Q9ULH1 325-724 limits assumed): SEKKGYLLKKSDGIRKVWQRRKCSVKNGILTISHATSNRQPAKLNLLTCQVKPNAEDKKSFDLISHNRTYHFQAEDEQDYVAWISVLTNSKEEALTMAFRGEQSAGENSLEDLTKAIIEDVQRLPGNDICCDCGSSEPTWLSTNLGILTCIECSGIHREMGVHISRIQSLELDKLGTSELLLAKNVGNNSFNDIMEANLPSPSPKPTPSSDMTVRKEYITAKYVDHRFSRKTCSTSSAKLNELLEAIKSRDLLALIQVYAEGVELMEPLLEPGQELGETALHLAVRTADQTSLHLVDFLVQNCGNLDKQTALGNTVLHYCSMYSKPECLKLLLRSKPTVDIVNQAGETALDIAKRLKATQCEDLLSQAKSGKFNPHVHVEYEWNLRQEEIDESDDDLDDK
* = called active by the depositor; · = not tested or not shown.

SMILES	pPAFAH FP inh	PAFAH2 inh	PAFAH1B2 inh	PAFAH1B3 FP inh	ARFGAP1 inh	ASAP1 inh
NC(=O)Cc1ccc(C(=O)CSc2nnc(-c3ccncc3)n2C2CC2)s1	33*	19	6	3	2	-2
Cc1nc(C)c(C(=O)OCC(=O)NCCc2ccc(S(N)(=O)=O)cc2)s1	1	9	1	9	-4	-9
CCOC(=O)C1CCCN(C(=O)c2ccc(F)c(Cl)c2)CC1 (stereo unspecified)	·	·	·	·	9	-4
COCc1cccc(-c2csc(C(NC(C)=O)c3ccccc3)n2)c1 (stereo unspecified)	·	·	·	·	-4	-2
Cn1nnc(NC(=O)CSc2nnnn2-c2ccc(F)cc2)n1	-2	0	4	12	4	0
Oc1ccc(/C=N/Nc2nc(-c3cccnc3)nc3ccccc23)c(O)c1	25*	-3	3	25	1	15
COC(=O)C(=C/C=C/N1CCOCC1)C(=O)OC	25*	·	·	·	·	·
COc1ccc(CN=Cc2c(C(=O)O)[nH]c3ccccc23)cc1	3	-2	-2	9	15	4
Cc1ccc(SCC(=O)O/N=C(\N)c2cccc([N+](=O)[O-])c2)cc1	13	2	36*	3	-8	-4
O=C(/C=C/c1cccnc1)c1ccc(NC(=O)c2cccc(Br)c2)cc1	-10	-41	-30	-61	8	26*
O=C(NCC1CCCC(CNC(=O)Nc2ccc(Cl)cn2)C1)Nc1ccc(Cl)cn1 (stereo unspecified)	2	21	26*	-2	-2	10
Cc1cc(C)n(CC(=O)NC2CCCc3c2cnn3-c2ccccc2F)n1 (stereo unspecified)	2	-6	-2	10	3	-7
NS(=O)(=O)c1ccc(CCNC(=O)CN2CCN(S(=O)(=O)c3ccccc3F)CC2)cc1	-1	·	·	·	4	-4
Cn1c(CNC(=O)c2ccc(Cl)cc2)nnc1SCC(=O)NC1CCCC1	1	6	3	3	1	9
Oc1ccccc1C=NNC(=S)Nc1ccc(F)cc1	·	28	7	10	11	5
O=C(CC1CC2CCC1C2)Nc1nc(-c2ccccn2)cs1 (stereo unspecified)	5	6	55*	2	0	11
COc1cc(C)c(/C=C/C(C)=C/C=C/C(C)=C/C(=O)O)c(C)c1C	29*	17	1	3	-14	-3
CN(C)c1ccc(CC(=O)N2CCCCC2c2cc(C(=O)Nc3ccccc3Cl)no2)cc1 (stereo unspecified)	·	·	·	·	-10	-4
COc1cc(NS(=O)(=O)c2ccc3c(c2)C(C)(C)C(=O)N3C)cc(OC)c1	3	3	-2	9	2	-13
CCCCc1ccc(S(=O)(=O)NCCCN2CCCC2=O)cc1	28*	4	8	4	13	-1
CC1CCCN(S(=O)(=O)c2ccc(NC(=O)[C@@H]3CCCN3C(=O)c3cccs3)cc2)C1 (stereo partly specified)	30*	-2	1	11	-4	-3
COc1ccccc1CC(NC(C)=O)C(=O)NC1CCN(C(=O)c2cccc(Cl)c2)CC1 (stereo unspecified)	3	0	0	6	-7	8
Cc1ccc2c(c1)Oc1ccc(NC(=O)CCl)cc1C(=O)N2	2	-1	0	4	-2	2
Clc1cccc(C2Nc3cccc4cccc(c34)N2)c1Cl	7	15	1	-1	6	0
Cc1ccc(S(=O)(=O)Nc2ccccc2C(=O)Nc2nc(-c3ccc(F)cc3)cs2)cc1	25*	0	2	-2	16	11
SMILES	pPAFAH FP inh	PAFAH2 inh	PAFAH1B2 inh	PAFAH1B3 FP inh	ARFGAP1 inh	ASAP1 inh
Cc1ccc(S(=O)(=O)Nc2ccc3c(c2)C(=O)N([C@H](C)CO)C[C@H](C)[C@@H](CN(C)C(=O)Nc2ccc(C(F)(F)F)cc2)O3)cc1	25*	7	8	4	9	-7
OCC[C@H]1C[C@H](O)[C@@H](O)[C@]2(CCc3ccccc3CO2)O1	1	7	-1	14	2	6
COc1ccc(NS(=O)(=O)c2cccc(C(=O)NNC(=O)c3cccn3C)c2)cc1	34*	1	5	6	4	7
CN(C)c1cccc(Nc2ccc(-c3ccc(OC(F)(F)F)cc3)cn2)c1	·	·	·	·	1	-3
COc1cc(/C=C(/C#N)c2nc3ccccc3[nH]2)ccc1OCc1ccc(C(=O)O)o1	8	-10	14	17	6	1
CC(=O)N1C[C@@H](CN2C(=O)CCC2=O)[C@@H]2C[C@H]1c1ccccc1N2C	·	·	·	·	0	2
O=C(Cc1cccs1)NNC(=S)NCc1ccc(Cl)cc1	2	-5	55*	6	0	5
Cc1onc(-c2c(F)cccc2Cl)c1C(=O)NCc1ccc(S(N)(=O)=O)cc1	-1	-1	3	3	16	13
O=C(C[C@H]1C/C=C\CC[C@H](Cc2ccc(F)cc2)C(=O)O[C@@H](c2ccccc2)CNC1=O)N[C@@H](CO)Cc1ccccc1	4	8	25*	6	6	2
Cc1[nH]c(N=Nc2ccccc2)nc1N=Nc1ccccc1	25*	-2	4	4	10	-1
O=C(O)c1cccc(S(=O)(=O)N(Cc2ccccc2)c2cccc(C(F)(F)F)c2)c1	28*	1	24	0	8	-5
CCOC(=O)C1=C(C)N(C[C@@H]2CC[C@@H](Cc3ccc(-c4ccccc4)cc3)O2)C(=O)NC1c1ccc(C(F)(F)F)cc1 (stereo partly specified)	8	1	7	2	3	-3
C=C/C(C)=C/CC1C(=C)CCC2C(C)(C(=O)O)CCCC12C (stereo unspecified)	5	6	2	-4	-5	7
CCCCn1c(NS(=O)(=O)c2ccc(C)cc2)c(S(=O)(=O)c2ccccc2)c2nc3ccccc3nc21	4	49*	34*	72*	9	18
N#Cc1c(SCC(=O)Nc2ccc(C(F)(F)F)cc2)sc2c(O)cc(=O)[nH]c12	25*	-8	10	9	5	1
COc1ccccc1CNC(=O)C(=O)NCC1CCCN1S(=O)(=O)c1cc(C)ccc1C (stereo unspecified)	·	·	·	·	5	2
O=C(Nc1c2c(nn1-c1ccc(F)cc1)CS(=O)C2)c1ccc(S(=O)(=O)N2CCOCC2)cc1 (stereo unspecified)	-4	3	26*	5	-4	5
COc1cc(CNCCO)ccc1OCCc1ccccc1	4	-1	2	12	6	-12
